The values that follow come from ChEMBL document CHEMBL1133621, “Synthesis, characterization, and cytotoxicity of trifunctional dinuclear platinum complexes: comparison of effects of geometry and polyfunctionality on biological activity” (J Med Chem, 2000).

In general, IC50 refers to the point on the concentration scale where inhibition reaches its midpoint. Low values mean inhibition by little substance, high ones a need for much substance.

“And” between values parts separate entries of the source, which are not always exact repeats. Equal entries are not always repeated.

Common to all, as to assay type: functional, cell-based
For one assay, the system named is HX62 cell line. Briefly: Cytotoxic activity in a panel of Human ovarian tumor HX/62 cell line after 96h of drug exposure. A digest of the protocol:
(§1)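 SRB growth-inhibition assay. Cells were seeded at (3-8) × 10^3 per well and left to attach overnight. Platinum agents were added after serial dilution, in quadruplicate wells, with continuous 96 h exposure. Growth in treated and control wells was quantified by staining with 0.4% SRB dissolved in 1% acetic acid.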

Assay [1] concerns CH1. The assay can be described thus: Cytotoxic activity in a panel of Human ovarian tumor CH1/CDDP cell line after 96h of drug exposure. A digest of the protocol:
as §1

The test system of assay [2] is 41M. The assay can be described thus: Cytotoxic activity in a panel of Human ovarian tumor 41M cell line after 96h of drug exposure. The method in brief: as §1
In assay [3] the test system is A2780. Briefly: Cytotoxic activity in a panel of Human ovarian tumor A2780/CDDP cell line after 96h of drug exposure. A digest of the protocol:
as §1

In assay [4] the test system is CH1. The assay can be described thus: Cytotoxic activity in a panel of Human ovarian tumor CH1 cell line after 96h of drug exposure. A digest of the protocol: as §1
In assay [5] the test system is 41M. Briefly: Cytotoxic activity in a panel of Human ovarian tumor 41M/CDDP cell line after 96h of drug exposure. The method in brief:
as §1

Another assay has as its system SK-OV-3. The assay can be described thus: Cytotoxic activity in a panel of Human ovarian tumor SKOV-3 cell line after 96h of drug exposure. A digest of the protocol: as §1
The test system of assay [6] is CH1. The assay can be described thus: RF(Resistant factor) is determined from the ratio of IC50 of CH1 to the IC50 of CDDP cell lines.
Assay [7] deals with 41M. The assay can be described thus: RF(Resistant factor) is determined from the ratio of IC50 of 41M to the IC50 of CDDP cell lines.
Assay [8] has as its system A2780. The assay can be described thus: RF(Resistant factor) is determined from the ratio of IC50 of A2780 to the IC50 of CDDP cell lines.
Assay [9] concerns A2780. Briefly: Cytotoxic activity in a panel of Human ovarian tumor A2780 cell line after 96h of drug exposure. A digest of the protocol: as §1

On to CISPLATIN [listing 1 of 2 here], for which the IC50 in the assay with HX62 cell line was determined as 25 µM; with CH1 [1], 1.45 µM; in the assay on 41M [2], 0.54 µM; in the assay on A2780 [3], 6.2 µM; with CH1 [4], 0.18 µM; with 41M [5], 1.7 µM. In the assay on SK-OV-3, this substance yielded an IC50 of 8 µM.
As for CISPLATIN [listing 2 of 2 here], the RF in the assay on CH1 [6] is 8; with 41M [7], 3.1; with A2780 [8] it was 11.7.
Take “trans-[{PtCl(NH3)2}-mu-{NH2(CH2)6NH2}-cis-{PtCl2(NH3)}]Cl [listing 1 of 2 here]”: the IC50 in the assay on HX62 cell line is 24 µM and 12.5 µM; in the assay on A2780 [9], 0.28 µM and 0.066 µM; in the assay on CH1 [1] it was 0.97 µM and 0.98 µM; in the assay with 41M [2], 2.5 µM and 2.4 µM; with A2780 [3], 0.89 µM and 0.34 µM; in the assay with CH1 [4] it was 0.3 µM and 0.22 µM. The IC50 in the assay with 41M [5] was 0.67 µM and 1.3 µM; with SK-OV-3 it was 31 µM and 17.7 µM.
For “trans-[{PtCl(NH3)2}-mu-{NH2(CH2)6NH2}-cis-{PtCl2(NH3)}]Cl [listing 2 of 2 here]”, the RF in the assay on CH1 [6] was 3.2 and 4.4; in the assay on 41M [7] it was 0.27 and 0.53; in the assay on A2780 [8], 3.2 and 5.2.
As to “trans-[{PtCl(NH3)2}-mu-{NH2(CH2)6NH2}-trans-{PtCl(NH3)2}] [listing 1 of 2 here]”, the IC50 was 11 µM and 14 µM in the assay with HX62 cell line; 0.066 µM and 0.25 µM in the assay with A2780 [9]; 1.9 µM and 7.4 µM in the assay on 41M [2]; 1.2 µM and 4.9 µM in the assay on A2780 [3]; 0.41 µM and 1.8 µM with 41M [5]; 15.3 µM and 87 µM in the assay on SK-OV-3.
Regarding “trans-[{PtCl(NH3)2}-mu-{NH2(CH2)6NH2}-trans-{PtCl(NH3)2}] [listing 2 of 2 here]”, the RF in the assay with CH1 [6] was 3.3 and 2; in the assay on 41M [7] it was 0.21 and 0.24; in the assay with A2780 [8], 18 and 19.6.
